Measurements pooled from the literature.
Protocols differ between the studies behind these lines.
Read-out: cell growth or viability

COc1ccc(C[C@H](NC(=O)[C@H](C)NC(=O)CN2CCOCC2)C(=O)N[C@@H](Cc2ccccc2)C(=O)C(=O)Nc2ccccc2)cc1  CC50 (Caco-2; ATP luminescence; 48 h): 16.2 µM
Nc1nc(F)nc2c1ncn2[C@@H]1O[C@H](CO)[C@@H](O)[C@@H]1O  CC50 (LLC-MK2; 5 days): 54.1 µM
CC=C1[C@H]2C=C(C)C[C@]1(N(C)C)c1ccc(OC)nc1C2  cell death (IMR-90; MTT; 100 µM, 24 h): 5.5%
Nc1nc(F)nc2c1ncn2[C@@H]1O[C@H](COP(=O)(O)O)[C@@H](O)[C@@H]1O  CC50 (LLC-MK2; 5 days): 60.6 µM
CC(C)C[C@@H](C=O)NC(=O)[C@H](CC(C)C)NC(=O)[C@H](CC(C)C)NC(=O)OCc1ccccc1  CC50 (Caco-2; neutral red; 48 h): < 0.15 µM
O=c1c(O[C@@H]2O[C@H](CO)[C@@H](O)[C@H](O)[C@H]2O)c(-c2ccc(O)cc2)oc2cc(O)cc(O)c12  IC50 (RD; WST-1): 48.8 µM
CC(C)(C)NC(=O)N[C@H](C(=O)N1C[C@H]2[C@@H]([C@H]1C(=O)NC(CC1CCC1)C(=O)C(N)=O)C2(C)C)C(C)(C)C (some centres unmarked)  CC50 (Caco-2; neutral red; 48 h): > 100 µM
CC=C1[C@H]2C=C(C)C[C@]1(N)c1cc(CC)c(=O)[nH]c1C2  cell death (IMR-90; MTT; 100 µM, 24 h): 2.2%
